For one experiment, the system named is U-87 MG. The experiment in a line: Anti-proliferative activity against human U87G cells assessed as cell viability measured after 72 hrs by Cell-Titer assay. The experiment is classed as functional, cell-based, U-87MG ATCC. The gist of the method: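 U87G cells grown in EMEM with 10% FBS were plated in 96-well plates and dosed after 24 h, with 0.5% DMSO as vehicle. CellTiter-Blue read-out at 560/590 nm fluorescence after 72 h. IC50 by non-linear regression.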

The next experiment has as its system BV-173. Nature of the experiment: Anti-proliferative activity against human BV-173 cells assessed as cell viability measured after 72 hrs by Cell-Titer assay. The experiment is classed as functional, cell-based. Conditions: BV-173, 72 h. In short, it runs like this: (§1)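 Cells in RPMI-1640 with 10% FBS (AML3 in IMDM with 10% FBS). Cells were plated in 96-well plates, and after 24 h compounds or vehicle (0.5% DMSO) were added. CellTiter-Blue was added after 72 h and fluorescence was read at 560/590 nm. IC50 was obtained by non-linear regression.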

In a further experiment the test system is HeLa. The experiment in a line: Anti-proliferative activity against human HeLa cells assessed as cell viability measured after 72 hrs by Cell-Titer assay. The experiment is classed as functional, cell-based. In short, it runs like this: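 HeLa cells grown in DMEM with 10% FBS were plated in 96-well plates. After 24 h they were treated with compound or 0.5% DMSO vehicle. CellTiter-Blue was added at 72 h and read at 560/590 nm fluorescence. IC50 from non-linear regression.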

The next experiment has as its system Jurkat. Nature of the experiment: Anti-proliferative activity against human Jurkat cells assessed as cell viability measured after 72 hrs by Cell-Titer assay. The experiment is classed as functional, cell-based. The gist of the method: as §1
Another experiment deals with OCI-AML-3. The experiment in a line: Anti-proliferative activity against human AML-3 cells assessed as cell viability measured after 72 hrs by Cell-Titer assay. Particulars: OCI-AML-3, 72 h. The experiment is classed as functional, cell-based. In short, it runs like this:
as §1

In another experiment the test system is MOLM-13. Nature of the experiment: Anti-proliferative activity against human MOLM-13 cells assessed as cell viability measured after 72 hrs by Cell-Titer assay. The experiment is classed as functional, cell-based. Conditions: MOLM-13, 72 h. In short, it runs like this:
as §1

The target of experiment [1] is T1, Protein deacetylase HDAC6 (Homo sapiens) (UniProt Q9UBN7).
T1 sequence (whole entry): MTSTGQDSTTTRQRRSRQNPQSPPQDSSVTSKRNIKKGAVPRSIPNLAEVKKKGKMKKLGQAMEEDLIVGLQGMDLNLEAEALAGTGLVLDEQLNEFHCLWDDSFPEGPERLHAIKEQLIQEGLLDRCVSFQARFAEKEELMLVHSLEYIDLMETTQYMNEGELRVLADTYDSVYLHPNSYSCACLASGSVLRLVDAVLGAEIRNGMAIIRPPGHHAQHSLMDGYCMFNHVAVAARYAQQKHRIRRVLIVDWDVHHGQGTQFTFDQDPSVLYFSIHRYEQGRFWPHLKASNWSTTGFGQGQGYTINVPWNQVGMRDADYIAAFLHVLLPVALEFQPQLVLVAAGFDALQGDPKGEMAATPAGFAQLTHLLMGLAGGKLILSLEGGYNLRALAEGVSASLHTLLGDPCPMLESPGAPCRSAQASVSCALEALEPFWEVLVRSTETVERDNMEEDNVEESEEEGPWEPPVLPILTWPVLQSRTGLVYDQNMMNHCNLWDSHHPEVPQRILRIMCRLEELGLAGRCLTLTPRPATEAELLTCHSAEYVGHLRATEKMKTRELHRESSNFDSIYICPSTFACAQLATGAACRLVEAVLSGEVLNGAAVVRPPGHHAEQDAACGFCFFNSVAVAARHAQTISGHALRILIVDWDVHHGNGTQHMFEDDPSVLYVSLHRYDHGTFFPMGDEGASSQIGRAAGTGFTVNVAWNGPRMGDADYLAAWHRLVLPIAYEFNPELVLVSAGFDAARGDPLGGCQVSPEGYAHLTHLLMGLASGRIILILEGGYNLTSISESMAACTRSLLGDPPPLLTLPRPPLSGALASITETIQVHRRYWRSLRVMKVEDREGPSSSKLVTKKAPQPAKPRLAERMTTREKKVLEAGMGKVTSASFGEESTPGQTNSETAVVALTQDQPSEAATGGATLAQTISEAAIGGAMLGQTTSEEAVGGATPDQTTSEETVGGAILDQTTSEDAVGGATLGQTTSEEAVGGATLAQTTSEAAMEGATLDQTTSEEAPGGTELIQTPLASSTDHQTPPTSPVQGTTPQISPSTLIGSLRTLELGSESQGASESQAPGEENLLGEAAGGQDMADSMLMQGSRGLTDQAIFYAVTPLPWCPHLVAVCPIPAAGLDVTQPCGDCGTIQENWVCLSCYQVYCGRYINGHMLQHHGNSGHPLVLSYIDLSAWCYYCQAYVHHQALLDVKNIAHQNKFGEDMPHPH
The experiment in a line: Inhibition of HDAC6 in human HeLa cells assessed as acetylation of alpha tubulin accumulation at 0.1 uM by DAPI staining based immunofluorescent assay. The experiment is classed as cell-based. The gist of the method:
(§2)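 HeLa cells plated to sub-confluency and treated after 24 h with compound at 0.1 or 2 μM for 6 h; DMSO served as vehicle control. Cells were fixed (4% formaldehyde), permeabilized (1% Triton X-100) and blocked in 5% BSA for 1 h at room temperature. Staining used anti-acetyl-α-tubulin (1:100) plus anti-acetyl-H3 Lys18 (1:50) with DAPI counterstain, then imaging and quantification. Values are the mean of duplicates.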

For the next experiment, the system named is MV4-11. Nature of the experiment: Anti-proliferative activity against human MV4-11 cells assessed as cell viability measured after 72 hrs by Cell-Titer assay. The experiment is classed as functional, cell-based. Particulars: MV4-11, 72 h. The gist of the method: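 MV4-11 cells grown in IMDM with 10% FBS were plated in 96-well plates. After 24 h, compounds or vehicle (0.5% DMSO) were added. After 72 h, CellTiter-Blue was added and fluorescence was read at 560/590 nm. IC50 came from non-linear regression.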

The test system of a further experiment is RPMI-8226. The experiment in a line: Anti-proliferative activity against human RPMI-8226 cells assessed as cell viability measured after 72 hrs by Cell-Titer assay. The experiment is classed as functional, cell-based. Conditions: RPMI-8226, 72 h. The gist of the method: as §1
A further experiment has as its system MM1.S. The experiment in a line: Anti-proliferative activity against human MM1.S cells assessed as cell viability measured after 72 hrs by Cell-Titer assay. The experiment is classed as functional, cell-based. The gist of the method:
as §1

The target in experiment [2] is T1, Protein deacetylase HDAC6 (Homo sapiens). Nature of the experiment: Inhibition of HDAC6 in human HeLa cells assessed as acetylation of alpha tubulin accumulation at 2 uM by DAPI staining based immunofluorescent assay. The experiment is classed as cell-based. The gist of the method:
as §2

The target is the same in experiment [3]. Nature of the experiment: Inhibition of HDAC6 in human MV4-11 cells assessed as increase in acetylation of alpha tubulin at 0.25 uM by Western blot analysis. The experiment is classed as cell-based. In short, it runs like this: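 MV4-11 cells incubated with compound for 6 h (0.25–1 μM range), then lysed in RIPA buffer. Lysates were BCA-quantified and run on 4–20% SDS-PAGE, then transferred to nitrocellulose and blocked in 5% milk/PBST. Primary anti-acetyl-α-tubulin mouse monoclonal and HSC70 (1:1000) were applied overnight at 4 °C, followed by HRP anti-mouse (1:5000) and ECL detection.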
(In western blotting, separated proteins are transferred to a membrane and probed.)

A short description of experiment [4]: Anti-proliferative activity against human AR230 cells assessed as cell viability measured after 72 hrs by Cell-Titer assay. The experiment is classed as functional, cell-based. The gist of the method:
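AR230 cells were maintained in RPMI-1640 with 10% FBS, 2 mM L-glutamine and 1 μM imatinib. Cells were plated in 96-well plates and dosed after 24 h, with 0.5% DMSO as vehicle. CellTiter-Blue fluorescence was read at 560/590 nm after 72 h. IC50 by non-linear regression.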

Experiment [5] in a line: Anti-proliferative activity against human MRC9 cells assessed as cell viability measured after 72 hrs by Cell-Titer assay. The experiment is classed as functional, cell-based. Particulars: MRC9, 72 h. In short, it runs like this: as §1

Calls of active or inactive are those of the source. No cut-off for these calls is given here.

Regarding `O=C(NO)c1ccc(CN(Cc2cccnc2)S(=O)(=O)c2cc(F)c(F)c(F)c2F)cc1`, the half-maximal inhibitory concentration (IC50) in the experiment on U-87 MG stood at 2000 nM; with BV-173 it was 1700 nM; with HeLa, 3500 nM; in the experiment with Jurkat, 1900 nM; in the experiment with OCI-AML-3, 3300 nM; in the experiment on MOLM-13 it was 2000 nM. For the same compound, the IC50 is 600 nM with MV4-11; 700 nM in the experiment on RPMI-8226; 700 nM in the experiment with MM1.S; 1500 nM in experiment [4]; > 50000 nM in experiment [5]. Also, the outcome in experiment [1] was inactive. Besides, the result in experiment [2] and in experiment [3] was Active.
For the compound `O=C(CCCCCCNC(=O)c1cnc(N(c2ccccc2)c2ccccc2Cl)nc1)NO` [CITARINOSTAT], the half-inhibitory concentration (IC50) in the experiment on U-87 MG was determined as 9100 nM; in the experiment on BV-173 it was 900 nM; in the experiment on HeLa, 7000 nM; in the experiment with Jurkat it was 1200 nM; in the experiment with OCI-AML-3 it was 7700 nM; with MOLM-13, 13500 nM. In addition, the IC50 in the experiment with MV4-11 turned out to be 1200 nM; in the experiment on RPMI-8226 it was 6500 nM; in the experiment on MM1.S it was 1600 nM; in experiment [4] it was 4300 nM; in experiment [5], 30400 nM. Further, the outcome in experiment [1] and in experiment [2] was inactive. For the same compound, in [3], the result was Active.

Broadly, the IC50 is the concentration needed to halve the response being measured.

The values above are taken from ChEMBL document CHEMBL5042469, “Unique Molecular Interaction with the Histone Deacetylase 6 Catalytic Tunnel: Crystallographic and Biological Characterization of a Model Chemotype” (J Med Chem, 2021).
